Laboratory results reported in ChEMBL document CHEMBL1828516, “Discovery of novel alkylated (bis)urea and (bis)thiourea polyamine analogues with potent antimalarial activities” (J Med Chem, 2011).
Calls of active or inactive are those of the source. No cut-off for these calls is given here.

How the values were obtained:
[1] = system: Plasmodium falciparum; test: Antimalarial activity against drug-sensitive Plasmodium falciparum 3D7 infected in human erythrocytes after 96 hrs by SYBR Green I-based fluorescence assay; type: functional, organism-based; details: 3D7, 96 h
Method in brief: (§1)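 Ring-stage cultures synchronized with 10% D-sorbitol, grown in O+ human erythrocytes in RPMI-1640 with HEPES, hypoxanthine, glucose, gentamycin and Albumax II under 5% CO2/5% O2/90% N2 at 37°C. Compounds in DMSO (<0.013%), serially diluted, added at 1% parasitemia, 2% hematocrit. Static 96 h incubation, then SYBR Green I lysis buffer for 1 h in dark. Fluorescence at ex 485/em 538 nm.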

[2] = system: Plasmodium falciparum; test: Antimalarial activity against […] Plasmodium falciparum HB3 infected in human erythrocytes after 96 hrs by SYBR Green I-based fluorescence assay; type: functional, organism-based; details: HB3, 96 h; method in brief: as §1
[3] = system: Trypanosoma brucei; test: Antitrypanosomal activity against Trypanosoma brucei; type: functional, organism-based
[4] = system: Plasmodium falciparum; test: Antimalarial activity against Plasmodium falciparum 3D7 infected in human erythrocytes assessed as decrease in parasitemia at 2 times IC50 after 72 hrs by giemsa staining method; type: functional, organism-based
Method in brief: (§2)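 P. falciparum 3D7 in O+ human erythrocytes, treated at 2xIC50 for 72 h. Parasitemia scored microscopically on Giemsa-stained smears, counting 100 parasites per slide 10x, alongside SYBR Green I DNA quantitation. Parasitemia compared at 0 h and 72 h. Three independent experiments in triplicate, mean ± S.E.; Student t-test, P<0.05.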

[5] = system: Plasmodium falciparum; test: Antimalarial activity against Plasmodium falciparum assessed as inhibition of DNA replication at 2 times IC50 after 72 hrs by FITC-SYBR Green I-based flow cytometry; type: functional, organism-based
[6] = system: HepG2; test: Cytotoxicity against human HepG2 cells after 48 hrs by lactate dehydrogenase assay; type: cell-based; details: hepg2, 48 h
Method in brief: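 HepG2 cells in DMEM with 10% heat-inactivated FBS, 37°C, 5% CO2. Cells pelleted at 250xg, supernatant LDH activity read colorimetrically as NADH at 450 nm after 30 min at room temperature. Duplicate, at least two biological repeats, mean ± S.E.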

[7] = system: Plasmodium falciparum; test: Antimalarial activity against Plasmodium falciparum assessed as increase in 1N ring or trophozoite stage parasites at 2 times IC50 after 72 hrs by FITC-SYBR Green I-based flow cytometry; type: functional, organism-based
[8] = system: Plasmodium falciparum; test: Resistance ratio of IC50 for Plasmodium falciparum W2 to IC50 for Plasmodium falciparum 3D7; type: functional
Method in brief: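 Ratio of W2 IC50 to 3D7 IC50, both from the 96 h SYBR Green I fluorescence assay.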

[9] = system: Plasmodium falciparum; test: Antimalarial activity against Plasmodium falciparum assessed as reduction in 2N schizont stage parasites at 2 times IC50 after 72 hrs by FITC-SYBR Green I-based flow cytometry; type: functional, organism-based
[10] = system: Plasmodium falciparum; test: Antimalarial activity against antifolate-resistant Plasmodium falciparum W2 infected in human erythrocytes after 96 hrs by SYBR Green I-based fluorescence assay; type: functional, organism-based; details: W2, 96 h; method in brief: as §1
[11] = Selectivity index, ratio of GI50 for human HepG2 cells to IC50 for Plasmodium falciparum 3D7; type: functional
[12] = system: Plasmodium falciparum; test: Antimalarial activity against Plasmodium falciparum assessed as reduction in >2N schizont stage parasites at 2 times IC50 after 72 hrs by FITC-SYBR Green I-based flow cytometry; type: functional, organism-based
[13] = system: Plasmodium falciparum; test: Antimalarial activity against Plasmodium falciparum assessed as inhibition of nuclear division measuring >2N schizont stage parasites at 2 times IC50 after 72 hrs by FITC-SYBR Green I-based flow cytometry (reference value: 34 %); type: functional; parameters: scale not given: the % may be the effect or the level left
[14] = system: Plasmodium falciparum; test: Antimalarial activity against Plasmodium falciparum assessed as inhibition of nuclear division measuring 2N schizont stage parasites at 2 times IC50 after 72 hrs by FITC-SYBR Green I-based flow cytometry (reference value: 38 %); type: functional; parameters: scale not given: the % may be the effect or the level left
[15] = system: Plasmodium falciparum; test: Antimalarial activity against Plasmodium falciparum assessed as inhibition of nuclear division measuring 1N ring or trophozoite stage parasites at 2 times IC50 after 72 hrs by FITC-SYBR Green I-based flow cytometry (reference value: 28 %); type: functional; parameters: scale not given: the % may be the effect or the level left
[16] = system: Plasmodium falciparum; test: Antimalarial activity against Plasmodium falciparum 3D7 infected in human erythrocytes assessed as decrease in parasitemia at 2 times IC50 up to 72 hrs by SYBR Green I-based fluorescence assay in the presence of putrescine; type: functional, organism-based
Method in brief: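 Early-ring 3D7 cultures treated at 2xIC50 with 1 mM putrescine added after 24 h or 48 h, then incubated a further 24 or 48 h. Parasitemia followed over 72 h by SYBR Green I lysis fluorescence, as in the MSF assay. At least three biological repeats in duplicate, mean ± S.E.; two-way ANOVA, P<0.05.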

[17] = system: Plasmodium falciparum; test: Cytostatic activity against Plasmodium falciparum 3D7 infected in human erythrocytes at 2 times IC50 after 72 hrs by giemsa staining method; type: functional, organism-based; method in brief: as §2

Row | SMILES | IC50 [1] [nM] | IC50 [2] [nM] | Activity [4] | DNA replication inhibition (active/inactive) [5] | GI50 [6] [nM] | Activity [7] | Activity [9] | IC50 [10] [nM] | Activity [12] | also measured
1 | CC(=N)NCCCNCCCNCCCNC(C)=N | 147000 | 110000 | – | – | – | – | – | – | – | –
2 | S=C(NCCCNCCCCNCCCNC(=S)NC(c1ccccc1)c1ccccc1)NC(c1ccccc1)c1ccccc1 | 433 | 317 | – | – | – | – | – | – | – | –
3 | CCNC(=O)NCCCNCCCCCCNCCCNC(=O)NCC | > 15000 | – | – | – | – | – | – | – | – | –
4 | CCCNC(=S)NCCCNCCCCCCNCCCNC(=S)NCCC | 425 | – | – | – | – | – | – | – | – | –
5 | S=C(NCCCNCCCNCCCNC(=S)NCCC(c1ccccc1)c1ccccc1)NCCC(c1ccccc1)c1ccccc1 | 1430 | 1640 | – | – | – | – | – | – | – | –
6 | CC(=N)NCCCNCCCCCCCNCCCNC(C)=N | – | 70300 | – | – | – | – | – | – | – | –
7 | N=C(NCCCNCCCCCCCNCCCNC(=N)NC(=N)NCCC(c1ccccc1)c1ccccc1)NC(=N)NCCC(c1ccccc1)c1ccccc1 | 298 | 224 | – | – | – | – | – | – | – | IC50 [3]: 90 nM
8 | Cl.Cl.S=C(NCCCNCCCCCCNCCCNC(=S)NC(c1ccccc1)c1ccccc1)NC(c1ccccc1)c1ccccc1 | 211 | – | Active | Active | > 200000 | Active | Active | 256 | Active | Ratio IC50 [8]: 1.2; Selectivity Index [11]: >500
9 | S=C(NCCCNCCCCCCNCCCNC(=S)NCC(c1ccccc1)c1ccccc1)NCC(c1ccccc1)c1ccccc1 | 436 | – | – | – | – | – | – | – | – | –
10 | Cl.Cl.O=C(NCCCNCCCCCCCNCCCNC(=O)NCC(c1ccccc1)c1ccccc1)NCC(c1ccccc1)c1ccccc1 | 100 | – | Active | Active | 33800 | Active | Active | 140 | Active | Ratio IC50 [8]: 1.4; Selectivity Index [11]: 338
11 | Cl.Cl.O=C(NCCCNCCCCCCCNCCCNC(=O)NC(c1ccccc1)c1ccccc1)NC(c1ccccc1)c1ccccc1 | 131 | – | Active | Active | > 200000 | Active | Active | 221 | Active | Ratio IC50 [8]: 1.7; Selectivity Index [11]: >1500
12 | S=C(NCCCNCCCCCCNCCCNC(=S)Nc1ccccc1)Nc1ccccc1 | 846 | – | – | – | – | – | – | – | – | –
13 | CC(=N)NCCCNCCCCNCCCNC(C)=N | 80000 | 14200 | – | – | – | – | – | – | – | –
14 | S=C(NCCCNCCCNCCCNC(=S)NCC(c1ccccc1)c1ccccc1)NCC(c1ccccc1)c1ccccc1 | 1320 | 715 | – | – | – | – | – | – | – | –
15 | O=C(NCCCNCCCCNCCCNC(=O)NCc1ccccc1)NCc1ccccc1 | 3480 | > 1000 | – | – | – | – | – | – | – | –
16 | Cl.Cl.S=C(NCCCNCCCCCCNCCCNC(=S)NCc1ccccc1)NCc1ccccc1 | 106 | – | Active | Active | > 200000 | Active | Active | 198 | Active | Ratio IC50 [8]: 1.9; Selectivity Index [11]: >1500
17 | S=C(NCCCNCCCNCCCNC(=S)NC(c1ccccc1)c1ccccc1)NC(c1ccccc1)c1ccccc1 | 1080 | 766 | – | – | – | – | – | – | – | –

Row | SMILES | IC50 [1] [nM] | IC50 [2] [nM] | Activity [4] | DNA replication inhibition (active/inactive) [5] | GI50 [6] [nM] | Activity [7] | Activity [9] | IC50 [10] [nM] | Activity [12] | also measured
18 | O=C(NCCCNCCCCCCNCCCNC(=O)NCc1ccccc1)NCc1ccccc1 | 339 | – | – | – | – | – | – | – | – | –
19 | CCCNC(=O)NCCCNCCCCCCNCCCNC(=O)NCCC | 14100 | – | – | – | – | – | – | – | – | –
20 | S=C(NCCCNCCCCCCNCCCNC(=S)NCCC(c1ccccc1)c1ccccc1)NCCC(c1ccccc1)c1ccccc1 | 310 | – | – | – | – | – | – | – | – | –
21 | O=C(NCCCNCCCCNCCCNC(=O)NC(c1ccccc1)c1ccccc1)NC(c1ccccc1)c1ccccc1 | 691 | – | – | – | – | – | – | – | – | –
22 | Cl.Cl.S=C(NCCCNCCCCCCCNCCCNC(=S)NCCC(c1ccccc1)c1ccccc1)NCCC(c1ccccc1)c1ccccc1 | 253 | 256 | Active | Active | 24500 | Active | Active | 147 | Active | Ratio IC50 [8]: 0.58; Selectivity Index [11]: 97
23 | O=C(NCCCNCCCCNCCCNC(=O)NCC(c1ccccc1)c1ccccc1)NCC(c1ccccc1)c1ccccc1 | 408 | – | – | – | – | – | – | – | – | –
24 | S=C(NCCCNCCCCNCCCNC(=S)NCCC(c1ccccc1)c1ccccc1)NCCC(c1ccccc1)c1ccccc1 | 528 | 1030 | – | – | – | – | – | – | – | –
25 | S=C(NCCCNCCCCCCCNCCCNC(=S)NC(c1ccccc1)c1ccccc1)NC(c1ccccc1)c1ccccc1 | 641 | 138 | – | – | – | – | – | – | – | –
26 | Cl.Cl.S=C(NCCCNCCCCCCCNCCCNC(=S)NCC(c1ccccc1)c1ccccc1)NCC(c1ccccc1)c1ccccc1 | 405 | – | Active | Active | 24700 | Active | Active | 183 | Active | Activity [13]: 2%; Activity [14]: 20%; Activity [15]: 78%; Activity [16]: Active
27 | Cl.Cl.O=C(NCCCNCCCCCCNCCCNC(=O)Nc1ccccc1)Nc1ccccc1 | 88 | – | Active | Active | 619000 | Active | Active | 26 | Active | Ratio IC50 [8]: 0.3; Selectivity Index [11]: 7038
28 | S=C(NCCCNCCCCNCCCNC(=S)NCC(c1ccccc1)c1ccccc1)NCC(c1ccccc1)c1ccccc1 | 329 | 170 | Active | Active | 18900 | Active | Active | 200 | Active | –
29 | CCNC(=S)NCCCNCCCCCCNCCCNC(=S)NCC | 1350 | – | – | – | – | – | – | – | – | –
30 | O=C(NCCCNCCCCNCCCNC(=O)NCCC(c1ccccc1)c1ccccc1)NCCC(c1ccccc1)c1ccccc1 | 657 | 517 | – | – | – | – | – | – | – | –
31 | Cl.Cl.O=C(NCCCNCCCCCCCNCCCNC(=O)NCCC(c1ccccc1)c1ccccc1)NCCC(c1ccccc1)c1ccccc1 | 144 | 200 | Active | Active | 23900 | Active | Active | 163 | Active | Ratio IC50 [8]: 1.13; Selectivity Index [11]: 166
32 | Cl.Cl.S=C(NCCCNCCCCNCCCNC(=S)NCc1ccccc1)NCc1ccccc1 | 355 | – | inactive | inactive | > 200000 | inactive | inactive | 66 | inactive | Ratio IC50 [8]: 0.19; Selectivity Index [11]: >500; Activity [17]: Active
33 | O=C(NCCCNCCCNCCCNC(=O)NCCC(c1ccccc1)c1ccccc1)NCCC(c1ccccc1)c1ccccc1 | 653 | – | – | – | – | – | – | – | – | –
